# In the library only some 2% were active in any assay of this set; here they are far more common.
# ASAP1 inh: ASAP1 ArfGAP inhibition. ASAP1-stimulated ARF1 GTP hydrolysis, GDP FP detection. Q9ULH1. AID 624377. inhibition, % at 16.5 µM. actives 0.19% (n = 360,000); in the data active = inhibition above about 25%
# Target sequence (Q9ULH1 325-724 limits assumed): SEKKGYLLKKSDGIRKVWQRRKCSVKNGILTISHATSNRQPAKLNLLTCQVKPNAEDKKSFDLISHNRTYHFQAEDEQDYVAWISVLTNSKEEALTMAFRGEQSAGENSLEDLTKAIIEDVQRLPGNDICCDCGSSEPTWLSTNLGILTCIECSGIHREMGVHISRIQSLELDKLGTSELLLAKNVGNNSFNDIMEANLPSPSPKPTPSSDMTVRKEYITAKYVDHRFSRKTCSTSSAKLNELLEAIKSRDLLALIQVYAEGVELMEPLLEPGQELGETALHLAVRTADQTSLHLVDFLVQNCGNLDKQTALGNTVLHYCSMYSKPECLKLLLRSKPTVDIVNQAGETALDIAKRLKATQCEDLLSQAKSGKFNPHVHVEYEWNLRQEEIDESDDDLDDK
# LEDGF integ inh: blocks HIV-1 LEDGF/p75-dependent DNA integration. TR-FRET IN-LEDGF/p75 DNA integration, Eu/Cy5. actives 0.64% (n = 370,000). inhibition, % at 3.7 µM;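 active = inhibition above the screen-wide mean plus 3 SD, cut at about 13% in these data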;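 note: signal is the Cy5 over europium emission ratio at 671 and 618 nm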
# UHRF1 binding: UHRF1 methyl-DNA binding inhibition | actives 0.75% (n = 370,000) | inhibition, % at 4.4 µM | UHRF1 binding to methylated oligo, TR-FRET | Q96T88; in the data active = inhibition above about 21%;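 note: UHRF1 SRA domain binding a hemimethylated CpG hairpin DNA probe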
# MBD2 DNA inh: blocks human MBD2 binding to methylated DNA. inhibition, % at 4.4 µM. TR-FRET, MBD2 binding to methylated oligonucleotide. Q9UBB5. actives 0.31% (n = 370,000); in the data active = inhibition above about 13%
# ARFGAP1 inh: inhibitors of rat ARFGAP1; AID 651572; Arfgap1-stimulated ARF1 GTP hydrolysis, GDP FP detection; actives 0.26% (n = 360,000); Q62848; inhibition, % at 16.5 µM;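 active = inhibition above a per-plate limit, mean inhibition of low control wells plus 3 SD, cut at about 25% in these data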
# Target sequence (Q62848 1-136 limits assumed): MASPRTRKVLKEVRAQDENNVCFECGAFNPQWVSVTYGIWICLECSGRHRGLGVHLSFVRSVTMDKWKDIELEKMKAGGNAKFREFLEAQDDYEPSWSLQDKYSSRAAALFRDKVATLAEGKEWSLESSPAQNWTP
#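 Material: truncated rat Arfgap1 GAP domain; Incubation: compound-enzyme preincubation 20 min, reaction 120 min, detection 60 min, 25 °C; Read-out: percent inhibition of Arfgap1-stimulated GTP hydrolysis; Technique: FP, GDP Alexa 633 tracer displaced from anti-GDP antibody, 620/688 nm; Controls: No-Arfgap1 wells (100%) versus DMSO full-reaction wells (0%); Replication: single well per compound.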
# TCR-CD3 inh: human TCR-CD3 binding inhibition | TAMRA-labeled TCR probe fluorescence, biochemical | inhibition, % at 9.4 µM | actives 0.37% (n = 360,000) | AID 651800; in the data active = inhibition above about 19%;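 note: recombinant mutant TCR 2C K166C tagged with TAMRA read by polarization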
# IN multimer act: activates HIV-1 integrase multimerization in LEDGF counter-screen; shares compounds with LEDGF integ inh; TR-FRET HIV-1 integrase multimerization, biochemical; activation, % at 7.7 µM; actives 17% (n = 2,000); AID 1053131; in the data active = activation above about 8.9%
# TRFRET interf: TR-FRET optical interference, LEDGF/p75 integration counter-screen | inhibition, % at 7.7 µM | TR-FRET optical interference counterscreen, HIV-1 IN multimerization | 2,000 tested, under 10 active | shares compounds with LEDGF integ inh | AID 1053135;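 active = inhibition above the mean over all tested compounds plus 3 SD, which no compound reached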
# IN-LEDGF confirm: confirmation of HIV-1 LEDGF/p75-dependent integration inhibitors; shares compounds with LEDGF integ inh; TR-FRET LEDGF/p75-dependent HIV-1 integration, biochemical; inhibition, % at 3.7 µM; actives 36% (n = 2,000); in the data active = inhibition above about 14%
# Hits are given with their value; . = inactive; / = no result given.
SMILES,ASAP1 inh,LEDGF integ inh,UHRF1 binding,MBD2 DNA inh,ARFGAP1 inh,TCR-CD3 inh,IN multimer act,TRFRET interf,IN-LEDGF confirm
CCc1ccc(N(CC(=O)NC2CCCC2)C(=O)CCC(=O)Nc2ccccn2)cc1,.,.,.,.,.,.,/,/,/
Cn1c(SCCc2ccc([N+](=O)[O-])cc2)nccc1=O,.,60,.,.,.,.,.,.,.
CN1CCN(C2=C(Cl)C(=O)c3ccccc3C2=O)CC1,.,34,.,.,.,.,.,.,73
O=C(CSc1nc2ccccc2[nH]1)NC1CCS(=O)(=O)C1 (stereo not given),.,37,.,.,.,.,.,.,.
CCCc1cc(=O)[nH]c(SCC(=O)NCCCC(=O)OCC)n1,.,.,.,.,.,.,/,/,/
Fc1ccc(-c2n[nH]c(=S)n2N=Cc2ccc(-c3ccccc3)cc2)cc1,/,.,.,.,/,/,/,/,/
CN(C)CCn1nnnc1SCC1=C(C(=O)O)N2C(=O)[C@@H](NC(=O)Cc3csc(N)n3)[C@H]2SC1,.,24,39,.,.,.,.,.,19
COc1cc(OC)c(N(C)S(=O)(=O)c2cccc(C(=O)OCC(=O)N(C)C3CCCCC3)c2)cc1Cl,.,.,.,.,.,.,/,/,/
Cc1nnc(SCC2=C(C(=O)O)N3C(=O)C(NC(=O)Cn4cnnn4)C3SC2)s1 (stereo not given),.,.,.,.,.,.,/,/,/
COc1ccc(N2CCN(C(=O)c3ccc4c(c3)[nH]c(=S)n3c5ccccc5nc43)CC2)cc1,.,15,43,.,.,.,.,.,.
COC(=O)C1CN(CCO)CCS(=O)(=O)N1Cc1cn(Cc2cccc(Cl)c2)nn1 (stereo not given),/,.,.,.,/,/,/,/,/
CN=c1scc(-c2ccccc2F)n1/N=C/c1ccc(O)c(O)c1O,.,22,.,.,.,.,.,.,28
CCN(C(=O)CSc1cccc[n+]1[O-])C1CCCCC1,.,.,.,.,.,.,/,/,/
Cc1cccc(C)c1N1C(=O)[C@@H]2C(c3ccccc3Cl)=NO[C@@H]2C1=O,.,.,.,.,.,.,/,/,/
O=C(CCN1C(=O)/C(=C/c2ccco2)SC1=S)Nc1ccc(C(=O)O)c(O)c1,.,54,62,21,.,.,12,.,40
CCN(CC(=O)NCc1cccs1)C(=O)Cc1ccc(Cl)c(Cl)c1,.,.,.,.,.,.,/,/,/
CCOc1cc(/C=N/Nc2nnc(C)n2N)ccc1O,.,66,.,.,.,.,.,.,.
CC(=O)Nc1ccc(S(=O)(=O)NCCNS(=O)(=O)c2ccc(NC(C)=O)cc2)cc1,.,.,.,.,.,.,/,/,/
CCC(=O)c1ccc(OCC(O)Cn2cnc3ccccc32)cc1 (stereo not given),.,36,.,.,.,.,11,.,.
CC1CCCN(C(=O)C2CCN(S(=O)(=O)c3ccc4c(c3)CC(C)N4C(=O)C3CC3)CC2)C1 (stereo not given),.,.,.,.,.,.,/,/,/
O=C(COc1ccc(Br)cc1)NNC(=O)Cc1ccc(S(=O)(=O)N2CCOCC2)s1,.,.,.,.,.,.,/,/,/
Cc1ccc(/C=C2/CNC/C(=C/c3ccc(C)cc3)C2=O)cc1,.,92,.,.,.,.,.,.,.
CC(C)(C)NCC(O)COc1ccccc1C1CCCC1 (stereo not given),.,.,.,.,.,.,/,/,/
C=CCn1c(NC(=O)c2ccccc2)nc2ccccc21,.,14.6,71.6,.,.,.,.,.,13.8
CC(C)(C)NC(=O)CN(C(=O)c1ccc(CN2CCOCC2)o1)c1ccc2c(c1)OCCO2,.,.,.,.,.,.,/,/,/
SMILES,ASAP1 inh,LEDGF integ inh,UHRF1 binding,MBD2 DNA inh,ARFGAP1 inh,TCR-CD3 inh,IN multimer act,TRFRET interf,IN-LEDGF confirm
CCOC(=O)c1c2ccc(OCC(=O)N/N=C/c3ccc(Cl)cc3)cc2n2ccccc12,.,14,.,.,.,.,.,.,.
Cn1c(SCC(=O)NC(=O)NCc2ccco2)nnc1-c1ccccc1,.,21.5,22.2,.,.,.,.,.,.
CCN=C1S/C(=C\c2cc(Cl)c(OC)c(OC)c2)C(=O)N1CC,.,17.4,.,.,.,.,.,.,.
COc1ccc2nc(N3C(=O)C(O)=C(C(=O)c4ccco4)C3c3ccc(C)o3)sc2c1 (stereo not given),.,14,.,.,.,.,.,.,.
Cc1cccc(N2CCN(C(C(=O)NCc3ccccc3)c3ccc(F)cc3)CC2)c1C (stereo not given),.,.,.,.,.,.,/,/,/
CCCN(CC1CC1)C(=S)NC(=O)c1cc(Br)ccc1Cl,.,17,.,.,.,.,.,.,.
Cc1ccc(S(=O)(=O)N2CCN(C(=O)COC(=O)c3cccnc3Cl)CC2)c(C)c1,.,66.3,.,.,.,.,.,.,.
CCOC1=C2[C@@H](CN(S(=O)(=O)c3ccccc3C)[C@H]2c2ccc(Cl)cc2)[C@H]2C(=O)N(C3CCCCC3)C(=O)[C@H]2C1,.,.,.,.,.,.,/,/,/
CCn1c(N)nc2c1c(=O)n(C)c(=O)n2C,.,.,.,.,.,.,/,/,/
CN(C(=O)c1cccc(NC(=O)Cc2cccc([N+](=O)[O-])c2)c1)C1CC1,.,.,.,.,.,.,/,/,/
C[C@H](CO)N1C[C@H](C)[C@@H](CN(C)S(=O)(=O)c2cccs2)Oc2c(NC(=O)Nc3ccccc3)cccc2C1=O,.,.,.,.,.,.,/,/,/
CCC1(CC)Cc2ccccc2-c2nc(NCCCO)[nH]c(=O)c21,.,14,.,.,.,.,.,.,.
CCc1nnc(N/N=C/c2cc(C)c(C)cc2C)n1N,.,58,.,.,.,.,.,.,.
COc1ccc(-n2nnnc2-c2ccccc2)cc1,.,.,.,.,.,.,/,/,/
C=CCN1[C@H](C#N)[C@@H](c2ccc(C#Cc3cccnc3)cc2)[C@H]1CO,/,.,.,.,/,/,/,/,/
O=C(CSc1ncccn1)Nc1ncc(C(F)(F)F)cc1Cl,.,82,.,.,.,.,.,.,.
CNC(=O)CSc1nc2ccccc2c(=O)n1-c1cc(OC)ccc1OC,.,18,.,.,.,.,.,.,.
CCCCCCCCCSc1n[nH]c(N)n1,.,46,.,.,.,.,.,.,.
COc1ccc(NC(=O)CSc2nc(O)cc(=O)n2-c2ccc(OC)cc2)cc1,.,.,.,.,.,.,/,/,/
O=C1/C(=C/c2ccco2)SC(=S)N1CC1CCCO1 (stereo not given),.,16,29,.,.,.,.,.,15

# Screening data deposited in PubChem BioAssay by The Scripps Research Institute Molecular Screening Center.
